Assay outcomes from PubChem.
A selection: hits, their analogues and other compounds. The true share with any hit is near 12%.
bCat nuc transl = modulators of beta-catenin nuclear translocation, primary screen, imaging, HeLa cells, immunofluorescence, high-content; nuclear translocation activity, % at 5 µM; actives 0.3% (n = 190,000);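 active means nuclear translocation activity above 50% at 5 µM, with a well cell count of 50 or more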;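 further: per-cell ratio of nuclear to cytoplasmic median beta-catenin stain intensity; plate controls were DMSO negative control for no effect and GSK-3 inhibitor IX positive control for full effect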
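test system = HeLa cells, endogenous beta-catenin | dosing = single 5 µM dose plus 0.02–20 µM confirmation series | times = compound treatment 24 h, 37°C, 5% CO2 | technique = beta-catenin immunofluorescence imaging with DAPI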
CHOP inh = inhibitors of CHOP promoter induction, primary screen, cell-based, unfolded protein response, luciferase reporter; inhibition, % at 10 µM; actives 3.8% (n = 220,000); CHO-K1 CHOP-promoter luciferase, tunicamycin-induced, 15-18 h;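 active means compounds that reduced the stress-induced luciferase reporter signal by more than about 70% of percent inhibition, limit read from the data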;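 further: 0% = tunicamycin plus vehicle and 100% = wells without tunicamycin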
Lmaj promast = Leishmania major promastigote growth inhibition, primary screen | Leishmania major promastigotes, resazurin fluorescence viability | inhibition, % at 10 µM | actives 9% (n = 200,000); in the data active means inhibition above about 50%;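 further: promastigotes grown with compound for 44 hours at 28 °C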
MT stabilizer = microtubule stabilizers in HeLa cells, primary screen, imaging, high-content imaging; HeLa tubulin immunostaining HCS, 24 h; share of cells brighter than vehicle mean+2SD; % tubulin-high responders, % at 10 µM; actives 0.83% (n = 200,000); AID 2205, 2009;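 active means plate Z-score above 3 for both tubulin-high and condensed-nucleus cell shares, with cell loss under 80%, at 10 µM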;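 further: anti alpha tubulin signal scored within the nucleus-defined area of each cell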
Autophagy HCS = autophagy modulators in MEF cells, primary screen, imaging, high-content, MEF GFP-LC3 | actives 0.98% (n = 190,000) | MEF GFP-LC3 puncta imaging; test concentration mostly 10 µM | calls only at 10 µM (by protocol);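 active means percentage of spot-positive cells more than 3 SD above its plate mean, without a fluorescence outlier flag or 80% toxicity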;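 further: spot-positive cell cutoff set from DMSO-treated cells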
Dynein cargo inh = inhibitors of GR-EGFP nuclear translocation, primary screen, dynein cargo transport inhibitor project, imaging, high-content, 3617.4 mouse cells; test concentration mostly 20 µM; stimulated with dexamethasone, 1 µM; active compounds read low; z-score, hits read low; actives 0.47% (n = 220,000); AID 1381, 2008;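 active means plate z-score of nuclear minus cytoplasmic receptor signal below a set negative limit, without overly bright fluorescence or cell loss, cut at about -3.5 in these data, passing the limit was not always enough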;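 further: z-score of nuclear minus cytoplasmic ring GR-EGFP intensity difference per well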
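Also added – dexamethasone, 1.0 µM final · Buffer or medium – tet-free, stripped-serum medium · Schedule – induction 48 h, compound 1 h, agonist 30 min · Detection – formaldehyde fixation, Hoechst nuclear stain, 10x automated fluorescence imaging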
Starred values were filed as active, the others as inactive.

Cc1ccccc1CSc1nnc([C@@H]2CCCN2)o1 was read as bCat nuc transl -0.1, CHOP inh -17.2 and Dynein cargo inh 0.836.
Cc1cc(C)c(S(=O)(=O)Nc2ccc(-c3cn4ccccc4n3)cc2)c(C)c1 was read as bCat nuc transl -0.4, CHOP inh 38.7, Lmaj promast 60.8*, MT stabilizer 2.7, Autophagy HCS inactive and Dynein cargo inh 1.8.
Screening COc1ccc(CN2CCN(Cc3cccc(OC)c3)C(CCO)C2)cc1 (stereo unspecified) returned bCat nuc transl -2.1, CHOP inh 2.9, Lmaj promast 71.4*, MT stabilizer 2.7, Autophagy HCS inactive and Dynein cargo inh 0.0646.
For CC(C)=C1SC(N2CCN(Cc3ccccc3)CC2)=NC1=O the results were bCat nuc transl -0.4, CHOP inh -8.7, Lmaj promast -9.5, MT stabilizer 2.7, Autophagy HCS inactive and Dynein cargo inh 0.37.
Cc1ccccc1N=Nc1c(C)[nH]n(-c2ccccc2)c1=O was read as bCat nuc transl 0.2, CHOP inh 15.2, Lmaj promast -6.2, MT stabilizer 1.7, Autophagy HCS inactive and Dynein cargo inh -0.31.
For CCCCN(C)C(=O)C1CCN(CCCc2ccccc2)CC1 the results were bCat nuc transl -1.4, CHOP inh -9.3, Lmaj promast 82.3*, MT stabilizer 6.4, Autophagy HCS inactive and Dynein cargo inh -0.485.
CCCOC(=O)Nc1nc2ccccc2o1 was read as bCat nuc transl -1.7, CHOP inh 29.0, Lmaj promast 0.6, MT stabilizer 2.4, Autophagy HCS inactive and Dynein cargo inh -0.88.
For COc1cc(C=C(c2nc3ccccc3s2)c2nc3ccccc3s2)ccc1O the results were bCat nuc transl 4.5, CHOP inh 73.7*, Lmaj promast 96.8*, MT stabilizer 1.8, Autophagy HCS inactive and Dynein cargo inh 0.931.
`COc1ccc(-c2n[nH]c(=S)n2-c2ccc3c(c2)OCCO3)cc1OC` gave bCat nuc transl 0.2, CHOP inh -26.7, Lmaj promast 88.0*, MT stabilizer 1.0, Autophagy HCS inactive and Dynein cargo inh 3.9.
`N#CCc1nn(-c2ccc(F)cc2)c(N)c1C#N` gave bCat nuc transl -1.8, CHOP inh 27.5, Lmaj promast -5.3, MT stabilizer 1.7, Autophagy HCS inactive and Dynein cargo inh -0.0226.
Screening CCCN(CC(=O)Nc1cccc(Br)c1)CC(=O)Nc1ccc(F)c(F)c1F returned bCat nuc transl 0.4, CHOP inh 79.1*, Lmaj promast 6.8, MT stabilizer 4.7, Autophagy HCS inactive and Dynein cargo inh 0.383.
CCCCCC(=O)N/N=C/c1ccc([N+](=O)[O-])o1 was read as bCat nuc transl -2.7, CHOP inh -39.2, Lmaj promast 84.8*, MT stabilizer 1.8, Autophagy HCS inactive and Dynein cargo inh 3.07e-05.
Screening O=C(CNCCC1=CCCCC1)Nc1ccccc1N1CCCCC1 returned bCat nuc transl 1.3, CHOP inh 91.8*, Lmaj promast 97.4*, MT stabilizer 2.6, Autophagy HCS inactive and Dynein cargo inh 0.00128.
Screening CCOCCN1CCN(c2c(CC)c(C)nc3cc(-c4cc(OC)cc(OC)c4)nn23)CC1 returned bCat nuc transl 1.4, CHOP inh 29.2, Lmaj promast 72.2*, MT stabilizer 1.5, Autophagy HCS inactive and Dynein cargo inh -0.0722.
Screening CCOC(=O)c1cc(C)sc1NC(=O)CCC(=O)O returned bCat nuc transl 0.5, CHOP inh -0.9, Lmaj promast -5.1, MT stabilizer 2.8, Autophagy HCS inactive and Dynein cargo inh -0.0639.
Screening COc1cc2nc(N3CCNCC3)nc(N)c2cc1OC returned bCat nuc transl -0.4, CHOP inh 70.2*, Lmaj promast 3.0, MT stabilizer 2.0, Autophagy HCS inactive and Dynein cargo inh 1.17.
O=C(COC(=O)/C=C/c1ccccc1)NCC1CCCO1 (stereo unspecified) was read as bCat nuc transl -1.8, CHOP inh -17.0, Lmaj promast -5.7, MT stabilizer 2.8, Autophagy HCS inactive and Dynein cargo inh -0.546.
O=C(/C=C/c1ccccc1Cl)N(Cc1ccccc1)C1CCS(=O)(=O)C1 (stereo unspecified) was read as bCat nuc transl -4.8, CHOP inh 15.1, Lmaj promast -0.4, MT stabilizer 2.5, Autophagy HCS inactive and Dynein cargo inh -0.156.
`O=c1oc2cc(O)ccc2cc1-c1nc2c(s1)CCc1ccccc1-2` gave bCat nuc transl -1.1, CHOP inh 82.8*, Lmaj promast -11.8, MT stabilizer 4.3, Autophagy HCS inconclusive and Dynein cargo inh -2.36.
`CC(=O)/C=C1\SC(CC(=O)O)C(=O)N1c1ccccc1` (stereo unspecified) gave CHOP inh -11.3, Lmaj promast -4.6, MT stabilizer 2.2, Autophagy HCS inactive and Dynein cargo inh 2.48.
CCOc1ccc(NC(=S)Nc2ccc(C)c([N+](=O)[O-])c2)cc1 was read as CHOP inh 70.5*, Lmaj promast 26.8, MT stabilizer 2.4, Autophagy HCS inactive and Dynein cargo inh -0.718.
Screening COc1ccc(CCN2C(=O)c3[nH]nc(-c4ccccc4O)c3C2c2ccccc2)cc1OC (stereo unspecified) returned bCat nuc transl -4.6, CHOP inh 58.2, Lmaj promast 59.9*, MT stabilizer 4.7, Autophagy HCS inactive and Dynein cargo inh -0.804.
O=[N+]([O-])c1ccc(/C=N/n2c(-c3cccnc3)n[nH]c2=S)cc1 was read as bCat nuc transl -1.0, CHOP inh -12.2, Lmaj promast -3.0, MT stabilizer 3.2, Autophagy HCS inactive and Dynein cargo inh 0.187.
Screening CC(C)OC(=O)c1ccccc1C(=O)c1ccc(N)c([N+](=O)[O-])c1 returned bCat nuc transl 0.3, CHOP inh 37.4, Lmaj promast 3.5, MT stabilizer 3.1, Autophagy HCS inactive and Dynein cargo inh -0.656.
Screening FC(F)(F)c1ccc(N2CCN(c3ncnc4c3nnn4Cc3ccccc3)CC2)nc1 returned bCat nuc transl -0.1, CHOP inh 90.6*, Lmaj promast -1.6, MT stabilizer 6.1, Autophagy HCS inactive and Dynein cargo inh -0.795.
`O=C1CSC(c2cn(-c3ccccc3)nc2-c2cccs2)N1CC1CCCO1` (stereo unspecified) gave bCat nuc transl -3.2, CHOP inh 39.0, Lmaj promast 11.7, MT stabilizer 1.9, Autophagy HCS inactive and Dynein cargo inh -0.854.
